Columns and labels:
[1] = Inhibition of recombinant His6-tagged HIV-1 integrase binding to FLAG-tagged LEDGF/p75 (unknown origin) interaction expressed in Escherichia coli BL21(DE3) treated 30 mins before LEDGF/p75 addition measured after 60 mins by AlphaScreen assay
Method in brief: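 His6-IN (300 nM final) with compound for 30 min at 4 °C. FLAG-LEDGF/p75 (300 nM final) added for 60 min at 4 °C. Ni-chelate donor and anti-FLAG acceptor beads added, 1 h at 30 °C, light exposure minimized. Acceptor emission read. IC50 is the 50% inhibition of the interaction.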

[2] = molecular target: T1, Human immunodeficiency virus type 1 integrase (Human immunodeficiency virus 1, UniProt Q7ZJM1); test: Inhibition of recombinant His6-tagged HIV-1 integrase 3' processing activity
[3] = Cytotoxicity against human MT4 cells; format: cell-based
[4] = molecular target: T1, Human immunodeficiency virus type 1 integrase; test: Inhibition of recombinant His6-tagged HIV-1 integrase 3' strand transfer activity
[5] = Inhibition of recombinant His6-tagged HIV-1 integrase binding to FLAG-tagged LEDGF/p75 (unknown origin) interaction expressed in Escherichia coli BL21(DE3) at 20 uM treated 30 mins before LEDGF/p75 addition measured after 60 mins by quench assay
Method in brief: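 Emission-quench counter-screen run like the IN–LEDGF/p75 AlphaScreen, with FLAG-tagged GST (500 nM final) instead of both proteins. Same buffer, Ni-chelate donor and anti-FLAG acceptor beads, 1 h at 30 °C, acceptor emission read. Reported as percent inhibition at a single compound concentration.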

[6] = test system: Human immunodeficiency virus 1; test: Antiviral activity against HIV1 infected in human MT4 cells assessed as virus-induced cytopathic effect by MTT assay; format: functional, organism-based; settings: Human immunodeficiency virus 1, MT4

T1 sequence (Q7ZJM1 whole entry): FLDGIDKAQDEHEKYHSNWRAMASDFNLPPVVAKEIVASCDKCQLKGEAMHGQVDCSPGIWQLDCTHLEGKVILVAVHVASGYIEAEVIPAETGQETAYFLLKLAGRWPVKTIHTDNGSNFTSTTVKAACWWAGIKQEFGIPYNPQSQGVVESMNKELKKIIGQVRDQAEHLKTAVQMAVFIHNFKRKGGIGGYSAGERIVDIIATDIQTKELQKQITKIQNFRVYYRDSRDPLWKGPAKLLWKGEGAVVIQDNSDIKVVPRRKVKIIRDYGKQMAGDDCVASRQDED

Row | IC50 [1] [µM] | IC50 [2] [µM] | IC50 [4] [µM] | inhibition [5] [%] | Compound | CC50 [3] [µM] | EC50 [6] [µM]
1 | 6 | > 20 | > 20 | < 50 | O=C(Nc1ccccc1)c1nc[nH]c1C(=O)O | > 20 | > 20
2 | > 20 | > 20 | > 20 | < 50 | CNC(=O)c1[nH]cnc1C(=O)Nc1ccccn1 | > 20 | > 20
3 | 5.3 | > 20 | > 20 | < 50 | O=C(Nc1ccc([N+](=O)[O-])cc1)c1nc[nH]c1C(=O)O | > 20 | > 20
4 | > 20 | > 20 | > 20 | < 50 | O=C(NCc1ccc(F)cc1)c1nc[nH]c1C(=O)O | > 20 | > 20
5 | 1 | > 20 | > 20 | < 50 | Nc1ccc(NC(=O)c2nc[nH]c2C(=O)O)cc1 | > 20 | > 20
6 | 16 | > 20 | > 20 | < 50 | Cc1ccc(NC(=O)c2[nH]cnc2C(=O)NN)cc1 | > 20 | > 20
7 | > 20 | > 20 | > 20 | < 50 | O=C(Nc1ccccn1)c1nc[nH]c1C(=O)N1CCNCC1 | > 20 | > 20
8 | 10 | > 20 | > 20 | < 50 | O=C(Nc1ccc(F)cc1)c1nc[nH]c1C(=O)O | > 20 | > 20
9 | > 20 | > 20 | > 20 | < 50 | O=C(Nc1ccccn1)c1nc[nH]c1C(=O)N1CCC(O)CC1 | > 20 | > 20
10 | > 20 | > 20 | > 20 | < 50 | O=C(Nc1ccccc1O)c1nc[nH]c1C(=O)N1CCC(O)CC1 | > 20 | > 20
11 | > 20 | > 20 | > 20 | < 50 | O=C(Nc1ccccn1)c1nc[nH]c1C(=O)N1CCOCC1 | > 20 | > 20
12 | > 20 | > 20 | > 20 | < 50 | O=C(Nc1ccccc1O)c1nc[nH]c1C(=O)N1CCOCC1 | > 20 | > 20
13 | > 20 | > 20 | > 20 | < 50 | O=C(Nc1ccccc1O)c1nc[nH]c1C(=O)N1CCNCC1 | > 20 | > 20
14 | > 20 | > 20 | > 20 | < 50 | COC(=O)c1[nH]cnc1C(=O)Nc1ccc(F)cc1 | > 20 | > 20
15 | 13 | > 20 | > 20 | < 50 | O=C(Nc1ccccn1)c1nc[nH]c1C(=O)O | > 20 | > 20
16 | 0.4 | > 20 | > 20 | < 50 | NNC(=O)c1[nH]cnc1C(=O)Nc1ccccn1 | > 20 | > 20

Reference: ChEMBL document CHEMBL2417400, “Discovery of a novel 5-carbonyl-1H-imidazole-4-carboxamide class of inhibitors of the HIV-1 integrase-LEDGF/p75 interaction” (Bioorg Med Chem, 2013)
